{
  "source": "paper PMC6456254",
  "about": "(ACS chemical neuroscience, 2018)",
  "key": {"M1 [1]": {"test_system": "M1", "settings": "cited from earlier work"}, "M2 and M4": {"test_system": "M2 and M4", "settings": "cited from earlier work"}, "Solubility in SGF": {"experiment": "Solubility in SGF", "format": "physicochemical", "settings": "pH 1.6"}, "[2]": {"experiment": "Fraction unbound in rat plasma", "format": "in vitro ADME"}, "M1 [3]": {"test_system": "M1", "format": "cell-based", "settings": "high expressing recombinant cell lines, species not stated"}, "[4]": {"experiment": "Predicted hepatic clearance, human", "format": "in vitro ADME"}, "rat M1": {"target": "T1, rat M1 (Rattus norvegicus, UniProt P08482)", "T1 sequence (P08482 1-460)": "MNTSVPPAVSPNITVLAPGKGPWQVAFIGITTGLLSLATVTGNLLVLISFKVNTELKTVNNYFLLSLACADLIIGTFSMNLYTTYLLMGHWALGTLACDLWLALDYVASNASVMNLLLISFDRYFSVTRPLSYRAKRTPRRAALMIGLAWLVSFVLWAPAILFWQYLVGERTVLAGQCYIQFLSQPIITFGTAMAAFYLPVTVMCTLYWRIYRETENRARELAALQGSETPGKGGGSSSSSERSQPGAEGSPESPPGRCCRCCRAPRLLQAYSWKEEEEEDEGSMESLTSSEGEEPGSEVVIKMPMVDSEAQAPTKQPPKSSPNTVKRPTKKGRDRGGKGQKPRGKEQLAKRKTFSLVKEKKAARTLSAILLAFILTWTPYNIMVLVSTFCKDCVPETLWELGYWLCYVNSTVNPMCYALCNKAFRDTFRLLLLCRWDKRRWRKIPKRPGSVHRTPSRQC", "experiment": "Rat M1 functional assay in high expressing M1 cell line", "format": "cell-based", "settings": "rat M1, up to 30 μM", "method_in_brief": "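Calcium mobilization in CHO cells expressing rat M1. Agonist mode adds no exogenous acetylcholine, and EC50 is derived from the response. PAM mode is run with a fixed EC20 concentration of acetylcholine. Values are means from three independent experiments, each performed in triplicate.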"}, "[5]": {"experiment": "Fraction unbound in human plasma", "format": "in vitro ADME"}, "human M2−5": {"test_system": "human M2−5", "experiment": "PAM selectivity versus human M2-5", "format": "cell-based", "settings": "read-out: EC50 vs human M2−5"}, "[6]": {"experiment": "Predicted hepatic clearance, rat", "format": "in vitro ADME"}},
  "data": [
    {"compound": "COc1ccc(Cn2cc(C(=O)O)c(=O)c3ccccc32)cc1", "note": "[compound 1, BQCA]", "values": [
      {"measurement": "mode of M1 pharmacology", "setting": "M1 [1]", "result": "highly potent and robust M1 ago-PAM"}
    ]},
    {"compound": "O=C1C(=O)N(Cc2ccc(Br)cc2)c2ccccc21", "note": "[compound 9, VU0119498]", "values": [
      {"measurement": "activity at M2 and M4", "setting": "M2 and M4", "result": "inactive"},
      {"measurement": "M1 agonist activity", "setting": "M1 [1]; HTS hit", "result": "virtually no detectable M1 agonist activity"}
    ]},
    {"compound": "VU0451725 [compound 10]", "values": [
      {"measurement": "solubility", "setting": "Solubility in SGF", "result": "< 5", "unit": "µg/mL"}
    ]},
    {"compound": "VU6005877 [24c]", "values": [
      {"measurement": "CLp", "setting": "In vivo rat PK", "result": 7.3, "unit": "mL/min/kg"},
      {"measurement": "fraction unbound in plasma, rat fu", "setting": "[2]", "result": 0.016},
      {"measurement": "M1 agonism", "setting": "M1 [3]", "result": "devoid of M1 agonism"},
      {"measurement": "predicted hepatic clearance, human CLhep", "setting": "[4]", "result": 13.6, "unit": "mL/min/kg"},
      {"measurement": "agonist activity in high-expressing M1 cell line", "setting": "rat M1", "result": "no agonist activity"},
      {"measurement": "fraction unbound in plasma, human fu", "setting": "[5]", "result": 0.01},
      {"measurement": "EC50", "setting": "human M2−5", "result": "> 30", "unit": "µM"},
      {"measurement": "predicted hepatic clearance, rat CLhep", "setting": "[6]", "result": 31.7, "unit": "mL/min/kg"}
    ]}
  ]
}
